# IDE cell activ: boosts human insulin-degrading enzyme activity in HEK cells; P14735; FAbeta-B cleavage, fluorescence polarization; 0% vehicle, 100% cell-free pure enzyme wells; activation, % at 5.96 µM; hit rate 0.073% among 340,000; AID 493087;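 active means activation above the mean of all tested compounds plus 3 SD, set per screening campaign, cut at about 17% in these data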
# CSN inh: CSN deneddylation inhibition | Q92905 | Purified CSN, SCF-Nedd8-OG deneddylation, fluorescence polarization | inhibition, % at 12.5 µM | hit rate 0.38% among 360,000 | AID 651999;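 active means pattern-corrected inhibition above about 35%, with an unprinted fluorescence ratio check between 0.5 and 1.5, limit read from the data, passing the limit was not always enough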;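 further: 0% = enzyme with substrate and 100% = substrate without enzyme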
# Target sequence (Q92905 whole entry, looked up, one chain of several): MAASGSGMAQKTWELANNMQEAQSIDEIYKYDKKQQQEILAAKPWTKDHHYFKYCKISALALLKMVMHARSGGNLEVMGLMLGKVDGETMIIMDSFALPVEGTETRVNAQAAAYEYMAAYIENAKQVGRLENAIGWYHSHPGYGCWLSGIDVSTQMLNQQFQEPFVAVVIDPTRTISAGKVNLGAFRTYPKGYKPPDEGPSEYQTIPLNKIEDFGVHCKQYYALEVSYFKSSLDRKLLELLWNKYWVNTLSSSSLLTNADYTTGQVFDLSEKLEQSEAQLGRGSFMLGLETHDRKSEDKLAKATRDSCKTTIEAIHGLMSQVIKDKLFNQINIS
#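 Material: purified human Csn5 enzyme expressed in HEK293T cells / Medium: Tris buffer pH 7.5, NaCl, DTT, Tween-20, trehalose, ovalbumin / Compound dosing: 12.5 µM single point / Schedule: 90 min incubation of compound, enzyme and substrate at room temperature / Signal: fluorescence polarization of the substrate / Control set: no-enzyme wells high, enzyme-with-substrate wells low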
# IDE inh: inhibitors of human insulin-degrading enzyme in cells | P14735 | HEK cells, FAbetaB cleavage, fluorescence polarization | inhibition, % at 5.59 µM | hit rate 0.41% among 320,000;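 active means percent inhibition above the average of all tested compounds plus 3 SD, set per screening campaign, cut at about 16% in these data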;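 further: IDE supplied by intact live HEK cells; FP after avidin binding of uncleaved biotin substrate so inhibition keeps polarization high; 0% = DMSO wells and 100% = 60 µM reference IDE inhibitor Ii1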
# TPT1 inhibitor: inhibitors of Candida albicans tRNA 2'-phosphotransferase TPT1; hit rate 0.81% among 300,000; inhibition, % at 5 µM; AID 1962; recombinant caTPT1, FP RNA substrate dephosphorylation;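 active means inhibition above the mean of all tested compounds plus 3 SD, set per screening campaign, cut at about 24% in these data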;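 further: plate controls were DMSO alone for no effect and ferristatin control at 100 nM for full effect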
# HNF4A DNA FP: change in binding of human HNF4 alpha to DNA. P41235. HNF4a-FITC DNA binding, fluorescence polarization, 1 h. activity change, % at 10 µM. hit rate 0.3% among 360,000; in the data active means activity change above about 30%, passing the limit was not always enough
# caTPT1 confirm: confirmation of Candida albicans TPT1 inhibitors; shares compounds with TPT1 inhibitor; recombinant caTPT1, fluorescence polarization, RNase T1 coupled; inhibition, % at 5 µM; hit rate 74% among 2,400; AID 2149;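 active means inhibition above the primary screen limit, the mean inhibition of all tested compounds plus 3 SD, cut at about 25% in these data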
# RNase T1 inh: blocks Aspergillus oryzae RNase T1, a TPT1 counter-screen; inhibition, % at 5 µM; shares compounds with TPT1 inhibitor; RNase T1 cleavage, fluorescence polarization, 1536-well; hit rate 83% among 2,400;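 active means inhibition above the solvent-only control well mean plus 3 SD, limit set per screening run, cut at about 23% in these data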;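 further: plate controls were DMSO wells with enzyme for no effect and wells without RNase T1 for full effect; inhibitors block cleavage so intact labeled substrate keeps polarization high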
# Target sequence (P00651 whole entry, looked up): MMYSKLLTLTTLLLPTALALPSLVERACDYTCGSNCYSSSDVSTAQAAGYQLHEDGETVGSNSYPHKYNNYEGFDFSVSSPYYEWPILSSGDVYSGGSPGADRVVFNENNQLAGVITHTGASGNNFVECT
# Starred values were filed as active, the others as inactive; . = no result shown. Rows were chosen to be rich in hits. Some 1.4% of all compounds tested hit in one or more screens of this group.
SMILES,IDE cell activ,CSN inh,IDE inh,TPT1 inhibitor,HNF4A DNA FP,caTPT1 confirm,RNase T1 inh
Cc1c(N=C/C=C2/N(C)c3ccccc3C2(C)C)c(=O)n(-c2ccccc2)n1C,1,3,5,42*,2,37*,48*
CCOc1cc(/C=C2/C(=O)ON=C2C)cc(Br)c1O,-3,9,0,40*,3,111*,122*
CC(C)=CCC[C@H](C)C[C@@H]1Cc2[nH]c(=S)[nH]c(=O)c2[C@@H](c2ccc(F)cc2)O1,.,-6,.,.,4,.,.
CCOc1ccccc1C(=O)Nc1nccs1,2,4,4,27*,-3,11,13
Cn1c(=O)oc2cc(S(=O)(=O)N3CCN(c4cccc(Cl)c4)CC3)ccc21,-5,16,1,81*,16,24*,33*
Nc1nc(-c2ccccc2)c(-c2ccccc2)n1N,3,7,2,51*,17,29*,38*
O=C1NC2(Nc3ccccc31)C(=O)Nc1ccccc12 (stereo not drawn),3,0,2,7,5,.,.
COC(=O)[C@@H]1C[C@@H]2CC[C@@H](O)C[C@@H]2N1Cc1ccccc1OS(=O)(=O)c1ccc(C)cc1,3,9,1,34*,26,37*,48*
Cc1nn(CC(=O)c2ccc(Br)s2)c(C)c1[N+](=O)[O-],-8,2,2,33*,18,49*,63*
CN(C)c1ccc(/C=C(/NC(=O)c2ccccc2)C(=O)N2CCCC2)cc1,-3,38*,6,60*,5,35*,44*
CC(C)NC(=O)C1(C)CN(S(C)(=O)=O)CC(=O)N1CCCN1CCOCC1 (stereo not drawn),.,0,.,.,2,.,.
CC(=O)Nc1ccc(SCC(=O)c2c(N)n(Cc3ccccc3)c(=O)n(C)c2=O)cc1,5,0,2,1,1,.,.
CCCCCCCCN1C(=O)[C@H](CC(=O)N2CCN(C(=O)c3ccco3)CC2)C[C@@]2(C(=O)OC)CC(C)(C)CC=C12,.,-1,.,.,-3,.,.
Cc1c(N=C/C=C2\N(C)c3ccccc3C2(C)C)c(=O)n(-c2ccccc2)n1C,0,-2,1,1,1,.,.
CC(C)(C)NS(=O)(=O)c1cc(C(=O)Nc2sccc2C#N)ccc1Cl,-3,31,12,36*,28,32*,43*
O=c1cc(O)c2sc3nc(-c4cccnc4)cc(C(F)(F)F)c3c2[nH]1,1,11,6,32*,12,28*,40*
Cc1csc(=O)n1CC(=O)OCC(=O)NC(C)c1ccc(F)cc1 (stereo not drawn),0,-3,-1,.,5,.,.
CC(C)(CC(=O)O)CC(=O)N1CCCN(c2nc3ccc(Cl)cc3s2)CC1,-22,-2,7,-6,-2,.,.
N#Cc1ccc(NC(=S)N2CCC3CC2c2cc(-c4ccc5c(c4)OCO5)ccc23)cc1 (stereo not drawn),.,-3,.,.,3,.,.
COc1ccccc1N=Nc1nc(-c2ccccc2)c(-c2ccccc2)[nH]1,-1,7,3,25*,19,33*,42*
COc1ccc(CCNc2nc(C)c(C(C)=O)s2)cc1OC,-5,0,2,-2,2,.,.
CCCCNC(=O)c1nc(C2CCNCC2)oc1-c1ccccc1,.,-4,.,.,3,.,.
O=C(NCCNC(=O)c1ccco1)c1cccc(F)c1,0,-5,6,47*,1,10,12
O=C1NC(=O)C(c2ccccc2)(C2CCCC2)N1 (stereo not drawn),3,-3,.,.,1,.,.
CC(=O)N1CCN(C(=O)c2cc(S(=O)(=O)N3CCN(c4ccccc4)CC3)ccc2Cl)CC1,2,0,.,.,-4,.,.
SMILES,IDE cell activ,CSN inh,IDE inh,TPT1 inhibitor,HNF4A DNA FP,caTPT1 confirm,RNase T1 inh
ClCC1NCC(c2ccccc2Cl)c2c1[nH]c1ccccc21 (stereo not drawn),1,20,-8,89*,-14,14,21
CCOC(=O)/C=C1/SCC(=O)N1Cc1ccc(Br)cc1,1,2,.,.,1,.,.
O=C1CCCN1CCCNc1nc(NCc2cccs2)nc2ccsc12,.,0,.,.,-1,.,.
Oc1cc2c(cc1O)[C@H]1c3ccc(O)c(O)c3OC[C@@]1(O)C2,-14,11,1,.,-5,.,.
COc1ccc(CCNS(=O)(=O)c2c(C)[nH]c(C)c2C(=O)N2CCCCC2)cc1OC,-2,2,3,3,-2,.,.
CCNC(=O)C1(C)CCCN(C(=O)c2ccccc2Br)C1 (stereo not drawn),.,-1,.,.,3,.,.
Cc1c(CCC(=O)O)c(=O)oc2cc3oc4c(c3cc12)CCCC4,0,-1,1,-3,-3,.,.
O=C(CCN1C(=O)C2C3CCC(C3)C2C1=O)OCC(=O)c1ccc(Cl)cc1 (stereo not drawn),6,-1,.,.,3,.,.
COC(=O)[C@H]1[C@H]2C[C@@H]3c4[nH]c5cc(OC)ccc5c4CCN3C[C@H]2C[C@@H](OC(=O)/C=C/c2cc(OC)c(OC)c(OC)c2)[C@@H]1OC,3,0,-1,38*,23,36*,48*
Oc1c(C=Nc2ccccc2)sc(=S)n1Cc1ccccc1,-3,15,3,43*,24,43*,59*
CCOC(=O)c1sc(NCc2ccco2)c(-c2nc3ccccc3s2)c1N,-1,13,-1,26*,14,28*,39*
COc1cc(/C=c2\sc3n(c2=O)C(c2ccccc2)C(c2ccccc2)=NN=3)ccc1O (stereo not drawn),-12,6,11,35*,10,50*,56*
O=C(Nc1ccccc1F)C(=Cc1sc(N2CCOCC2)nc1-c1ccccc1)C(=O)Nc1ccccc1F,7,-15,2,48*,-55,-24,-3
COc1ccc(N2CCN(C(=O)c3ccc4c(c3)NC(=O)C(CSCc3ccccc3F)N4)CC2)cc1 (stereo not drawn),.,2,.,.,34,.,.
CCOC(=O)c1c(NC(=S)Nc2cccc(C)c2)sc2c1CC(C)(C)SC2,-4,-2,-6,31*,4,26*,32*
CCOc1ccc(CCNC(=O)CCC(=O)N2CCOc3ccccc32)cc1OCC,4,-6,0,1,2,.,.
COc1cc(/C=C2\SC(=Nc3cccnc3)NC2=O)cc(OC)c1OC,.,12,12,52*,8,73*,84*
CCCCCCCCN1C(=O)[C@H](CC(=O)NCCC(C)C)C[C@@]2(C(=O)OC)CCCCC=C12,.,-4,.,.,-1,.,.
CCC(C(=O)O)N1C(=O)/C(=C/c2cccn2C)SC1=S (stereo not drawn),-2,82*,9,118*,101*,124*,130*
CC(C)(C)C(=O)Nc1sc2c(c1C#N)CCCCC2,-2,-5,3,-2,2,.,.
COc1cccc(C2CCCCN2Cc2nc(-c3ccc(C)o3)oc2C)c1 (stereo not drawn),-7,10,3,27*,9,31*,41*
COc1ccc(C(C(=O)NCc2ccccc2)N(Cc2ccco2)C(=O)c2snc(C(N)=O)c2N)cc1 (stereo not drawn),2,2,6,-3,1,.,.

# From PubChem
